# Results pooled from the literature.
# Protocols differ between the studies behind these lines.
# Effect on: binding
# KEAP1: Kelch-like ECH-associated protein 1 (KEAP1, Homo sapiens, UniProt Q14145)
# folP: Dihydropteroate synthase (folP, Bacteria, UniProt P0AC13)
# NR4A1: Nuclear receptor subfamily 4immunitygroup A member 1 (NR4A1, Homo sapiens, UniProt P22736)
Compound,target,assay,Kd [nM]
C=CS(=O)(=O)c1ccc(Nc2nc(OCC3CCCCC3)c3nc[nH]c3n2)cc1,KEAP1,SPR,200
CCOC(=O)C(C)c1n[nH]c2nc(N)[nH]c(=O)c2c1=O (stereo not drawn),folP,SPR,199
O=C(O)/C=C/c1ccc(O)c(O)c1,KEAP1,SPR,4900
CC(=O)OCc1nn(C)c2nc(N)[nH]c(=O)c2c1=O,folP,SPR,14.8
NC(=O)c1ncn([C@@H]2O[C@H](CO)[C@@H](O)[C@H]2O)n1,"5'-AMP-activated protein kinase catalytic subunit alpha-1 (PRKAA1, Homo sapiens, UniProt Q13131)",SPR,6750
CCCCCCCCC(=O)c1cc(O)c(O)c(O)c1,NR4A1,ITC,3700
OC[C@H]1OC(O)[C@H](O)[C@@H](O)[C@@H]1O (stereo partly drawn),"ATP-dependent RNA helicase DDX18 (Homo sapiens, UniProt Q9NVP1)",MST,77200
N=C(N)NCCCC(=O)O,"Alkaline phosphatase, tissue-nonspecific isozyme (ALPL, Homo sapiens, UniProt P05186)",ITC,2000
COc1cccc2c(Nc3ccc4[nH]c(C(=O)N/N=C/c5ccc(SC)cc5)cc4c3)cc(C)nc12,NR4A1,ITC,2300
